Data from ChEMBL document CHEMBL4602693, “Structural Effect on Adjuvanticity of Saponins” (J Med Chem, 2020).
The source made the active and inactive calls. The calls are words filed in the database; no cut-off is given here.

Assays:
Format in all cases: functional, organism-based
Mus musculus [1] = experiment: Immunostimulatory activity in rHagB-immunized BALB/c mouse assessed as potentiation of rHagB specific antibody response by measuring increase in serum anti-rHagB IgG level at 100 ug, sc administered at 14 days interval for 3 times and measured at 2 to 4 week post rHagB immunization by ELISA
Summary of the method: (§1)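 Female BALB/c mice, 8-10 weeks old, six per group. Given His-tag-purified recombinant HagB (35 μg) s.c. alone or with 100 μg saponin adjuvant on days 0, 14 and 28. Serum was collected before each dose and 2 weeks post-final. Anti-rHagB IgG, IgG1 or IgG2a was measured by ELISA on rHagB-coated (1 μg/ml) plates with duplicate serial dilutions.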

Mus musculus [2] = experiment: Immunostimulatory activity in ovalbumin-immunized BALB/c mouse assessed as potentiation of OVA specific Th2 immune response by measuring increase in serum anti-OVA IgG1 level at 100 ug, sc administered at 14 days interval for 3 times and measured at 4 to 6 week post OVA immunization by ELISA
Summary of the method: (§2)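 Female BALB/c mice, 8-10 weeks old, six per group. Given OVA (20 μg) s.c. alone or with 100 μg saponin adjuvant on days 0, 14 and 28. Tail-vein blood was taken before each dose and 2 weeks after the last. Serum anti-OVA IgG, IgG1 or IgG2a was measured by ELISA on OVA-coated (0.1 μg/ml) plates with serial two-fold dilutions in duplicate.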

Mus musculus [3] = experiment: Immunostimulatory activity in rHagB-immunized BALB/c mouse assessed as potentiation of rHagB specific Th2 immune response by measuring increase in serum anti-rHagB IgG1 level at 100 ug, sc administered at 14 days interval for 3 times and measured at 2 to 4 week post rHagB immunization by ELISA; summary of the method: as §1
Mus musculus [4] = experiment: Immunostimulatory activity in ovalbumin-immunized BALB/c mouse assessed as potentiation of OVA specific Th1 immune response by measuring increase in serum anti-OVA IgG2a level at 100 ug, sc administered at 14 days interval for 3 times and measured at 4 to 6 week post OVA immunization by ELISA; summary of the method: as §2
Mus musculus [5] = experiment: Immunostimulatory activity in ovalbumin-immunized BALB/c mouse assessed as potentiation of OVA specific antibody response by measuring increase in serum anti-OVA IgG level at 100 ug, sc administered at 14 days interval for 3 times and measured at 4 to 6 week post OVA immunization by ELISA; summary of the method: as §2
Mus musculus [6] = experiment: Immunostimulatory activity in rHagB-immunized BALB/c mouse assessed as potentiation of rHagB specific Th1 immune response by measuring increase in serum anti-rHagB IgG2a level at 100 ug, sc administered at 14 days interval for 3 times and measured at 2 to 6 week post rHagB immunization by ELISA; summary of the method: as §1
Mus musculus [7] = experiment: Immunostimulatory activity in ovalbumin-immunized BALB/c mouse assessed as potentiation of OVA specific Th2 immune response by measuring increase in serum anti-OVA IgG1 level at 100 ug, sc administered at 14 days interval for 3 times and measured at 6 week post OVA immunization by ELISA; summary of the method: as §2
Mus musculus [8] = experiment: Immunostimulatory activity in ovalbumin-immunized BALB/c mouse assessed as potentiation of OVA specific Th2 immune response by measuring increase in serum anti-OVA IgG1 level at 100 ug, sc administered at 14 days interval for 3 times and measured at 4 week post OVA immunization by ELISA; summary of the method: as §2
Mus musculus [9] = experiment: Immunostimulatory activity in rHagB-immunized BALB/c mouse assessed as potentiation of rHagB specific antibody response by measuring increase in serum anti-rHagB IgG level at 100 ug, sc administered at 14 days interval for 3 times and measured at 6 week post rHagB immunization by ELISA; summary of the method: as §1
Mus musculus [10] = experiment: Immunostimulatory activity in rHagB-immunized BALB/c mouse assessed as potentiation of rHagB specific Th2 immune response by measuring increase in serum anti-rHagB IgG1 level at 100 ug, sc administered at 14 days interval for 3 times and measured at 6 week post rHagB immunization by ELISA; summary of the method: as §1

Structure (SMILES)	Activity (Mus musculus [1])	Activity (Mus musculus [2])	Activity (Mus musculus [3])	Activity (Mus musculus [4])	Activity (Mus musculus [5])	Activity (Mus musculus [6])	Activity (Mus musculus [7])	Activity (Mus musculus [8])	Activity (Mus musculus [9])	Activity (Mus musculus [10])
C[C@@H]1O[C@@H](O[C@H]2[C@H](O)[C@@H](C(=O)NCCCCCCCCCCC(=O)OCc3ccccc3)O[C@@H](O[C@H]3CC[C@]4(C)[C@H]5CC=C6[C@@H]7CC(C)(C)CC[C@]7(C(=O)O[C@@H]7O[C@H](C)[C@H](O)[C@H](O)[C@H]7O[C@H]7O[C@@H](C)[C@H](O[C@H]8OC[C@H](O)[C@@H](O)[C@@H]8O)[C@@H](O[C@@H]8O[C@H](CO)[C@@H](O)[C@H](O[C@@H]9OC[C@@H](O)[C@H](O)[C@H]9O)[C@H]8O)[C@H]7O)[C@H](O)C[C@@]6(C)[C@]5(C)CC[C@H]4[C@]3(C)C=O)[C@@H]2O[C@@H]2O[C@H](CO)[C@H](O)[C@H](O)[C@H]2O)[C@H](O)[C@H](O)[C@H]1O	Active	Active	Active	Active	Active	Active	–	–	–	–
C[C@@H]1O[C@@H](O[C@H]2[C@H](O)[C@@H](C(=O)NCCCCCCCCCCC(=O)OCc3ccccc3)O[C@@H](O[C@H]3CC[C@]4(C)[C@H]5CC=C6[C@@H]7CC(C)(C)CC[C@]7(C(=O)O[C@@H]7O[C@H](C)[C@H](O)[C@H](O)[C@H]7O[C@H]7O[C@@H](C)[C@H](O[C@H]8OC[C@H](O)[C@@H](O)[C@@H]8O)[C@@H](O[C@@H]8O[C@H](CO)[C@@H](O)[C@H](O[C@@H]9OC[C@@H](O)[C@H](O)[C@H]9O)[C@H]8O)[C@H]7O)CC[C@@]6(C)[C@]5(C)CC[C@H]4[C@]3(C)C=O)[C@@H]2O[C@@H]2O[C@H](CO)[C@H](O)[C@H](O)[C@H]2O)[C@H](O)[C@H](O)[C@H]1O	–	Active	–	Active	Active	–	–	–	–	–
C[C@@H]1O[C@@H](O[C@H]2[C@H](O)[C@@H](C(=O)NCCCCCCCCCCC(=O)O)O[C@@H](O[C@H]3CC[C@]4(C)[C@H]5CC=C6[C@@H]7CC(C)(C)CC[C@]7(C(=O)O[C@@H]7O[C@H](C)[C@H](O)[C@H](O)[C@H]7O[C@H]7O[C@@H](C)[C@H](O[C@H]8OC[C@H](O)[C@@H](O)[C@@H]8O)[C@@H](O[C@@H]8O[C@H](CO)[C@@H](O)[C@H](O[C@@H]9OC[C@@H](O)[C@H](O)[C@H]9O)[C@H]8O)[C@H]7O)[C@H](O)C[C@@]6(C)[C@]5(C)CC[C@H]4[C@]3(C)C=O)[C@@H]2O[C@@H]2O[C@H](CO)[C@H](O)[C@H](O)[C@H]2O)[C@H](O)[C@H](O)[C@H]1O	Active	–	Active	–	Active	Active	inactive	Active	–	–
C[C@@H]1O[C@@H](O[C@H]2[C@H](O)[C@@H](C(=O)NCCCCCCCCCCC(=O)O)O[C@@H](O[C@H]3CC[C@]4(C)[C@H]5CC=C6[C@@H]7CC(C)(C)CC[C@]7(C(=O)O[C@@H]7O[C@H](C)[C@H](O)[C@H](O)[C@H]7O[C@H]7O[C@@H](C)[C@H](O[C@H]8OC[C@H](O)[C@@H](O)[C@@H]8O)[C@@H](O[C@@H]8O[C@H](CO)[C@@H](O)[C@H](O[C@@H]9OC[C@@H](O)[C@H](O)[C@H]9O)[C@H]8O)[C@H]7O)CC[C@@]6(C)[C@]5(C)CC[C@H]4[C@]3(C)C=O)[C@@H]2O[C@@H]2O[C@H](CO)[C@H](O)[C@H](O)[C@H]2O)[C@H](O)[C@H](O)[C@H]1O	–	Active	–	Active	Active	–	–	–	–	–
CCCCCCCCCCCCNC(=O)[C@H]1O[C@@H](O[C@H]2CC[C@]3(C)[C@H]4CC=C5[C@@H]6CC(C)(C)CC[C@]6(C(=O)O[C@@H]6O[C@H](C)[C@H](O)[C@H](O)[C@H]6O[C@H]6O[C@@H](C)[C@H](O[C@H]7OC[C@H](O)[C@@H](O)[C@@H]7O)[C@@H](O[C@@H]7O[C@H](CO)[C@@H](O)[C@H](O[C@@H]8OC[C@@H](O)[C@H](O)[C@H]8O)[C@H]7O)[C@H]6O)CC[C@@]5(C)[C@]4(C)CC[C@H]3[C@]2(C)C=O)[C@H](O[C@@H]2O[C@H](CO)[C@H](O)[C@H](O)[C@H]2O)[C@@H](O[C@@H]2O[C@@H](C)[C@H](O)[C@@H](O)[C@H]2O)[C@@H]1O	–	Active	–	Active	Active	–	–	–	–	–
CCCCCCCCCCCCNC(=O)[C@H]1O[C@@H](O[C@H]2CC[C@]3(C)[C@H]4CC=C5[C@@H]6CC(C)(C)CC[C@]6(C(=O)O[C@@H]6O[C@H](C)[C@H](O)[C@H](O)[C@H]6O[C@@H]6O[C@@H](C)[C@H](O[C@@H]7OC[C@@H](O)[C@H](O[C@@H]8OC[C@](O)(CO)[C@H]8O)[C@H]7O)[C@@H](O)[C@H]6O)[C@H](O)C[C@@]5(C)[C@]4(C)CC[C@H]3[C@]2(C)C=O)[C@H](O[C@@H]2O[C@H](CO)[C@H](O)[C@H](O)[C@H]2O)[C@@H](O[C@@H]2OC[C@@H](O)[C@H](O)[C@H]2O)[C@@H]1O	Active	Active	Active	Active	Active	Active	–	–	Active	–
C[C@@H]1O[C@H](O[C@H]2[C@H](OC(=O)[C@]34CCC(C)(C)C[C@H]3C3=CC[C@@H]5[C@@]6(C)CC[C@H](O[C@@H]7O[C@H](C(=O)NCCCCCCCCCCC(=O)O)[C@@H](O)[C@H](O[C@@H]8OC[C@@H](O)[C@H](O)[C@H]8O)[C@H]7O[C@@H]7O[C@H](CO)[C@H](O)[C@H](O)[C@H]7O)[C@@](C)(C=O)[C@@H]6CC[C@@]5(C)[C@]3(C)C[C@H]4O)O[C@H](C)[C@H](O)[C@@H]2O)[C@H](O)[C@H](O[C@@H]2O[C@H](CO)[C@@H](O)[C@H](O)[C@H]2O)[C@H]1O[C@H]1OC[C@H](O)[C@@H](O[C@H]2OC[C@H](O)[C@@H](O)[C@@H]2O)[C@@H]1O	Active	–	Active	–	–	Active	–	–	–	Active
C[C@@H]1O[C@H](O[C@H]2[C@H](OC(=O)[C@]34CCC(C)(C)C[C@H]3C3=CC[C@@H]5[C@@]6(C)CC[C@H](O[C@@H]7O[C@H](C(=O)NCCCCCCCCCCC(=O)OCc8ccccc8)[C@@H](O)[C@H](O[C@@H]8OC[C@@H](O)[C@H](O)[C@H]8O)[C@H]7O[C@@H]7O[C@H](CO)[C@H](O)[C@H](O)[C@H]7O)[C@@](C)(C=O)[C@@H]6CC[C@@]5(C)[C@]3(C)C[C@H]4O)O[C@H](C)[C@H](O)[C@@H]2O)[C@H](O)[C@H](O[C@@H]2O[C@H](CO)[C@@H](O)[C@H](O)[C@H]2O)[C@H]1O[C@H]1OC[C@H](O)[C@@H](O[C@H]2OC[C@H](O)[C@@H](O)[C@@H]2O)[C@@H]1O	Active	–	Active	–	–	Active	–	–	–	Active
